MPTP block = blocks calcium-induced mitochondrial swelling | isolated mouse mitochondria, Ca2+ swelling absorbance, 30 min | inhibition, % at 10 µM | hit rate 1.4% among 360,000;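 active = inhibition of 50% or more, scaled per plate between neutral and stimulator controls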
WT yeast gro inh = growth inhibition of WT yeast, mitochondrial fusion screen; inhibition, % at 10 µM; AID 1362; hit rate 2.1% among 190,000; mitochondrial fusion phenotypic screen, WT strain; in the data active = inhibition above about 58%; tested in S. cerevisiae
Tb MetRS inh = blocks T. brucei methionyl-tRNA synthetase activity; purified T. brucei MetRS, ATP depletion, Kinase-Glo luminescence; inhibition, % at 11.9 µM; hit rate 0.4% among 360,000;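 active = inhibition above a per-plate cutoff of the control wells' mean inhibition plus 3 SD, cut at about 5.5% in these data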
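System: purified T. brucei MetRS enzyme / Detection: Kinase-Glo luciferase luminescence reporting remaining unconsumed ATP / Medium: HEPES buffer with MgCl2, KCl, DTT, spermine, BSA, pyrophosphatase / Replication: singlicate, one well per compound / Evaluation: percent inhibition relative to median high and low control wells / Schedule: 2 h aminoacylation at 25 °C after 15 min preincubation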
EBV gp42 inh = inhibitors of Epstein-Barr virus glycoprotein 42; Fluorescence polarization binding assay, mP read-out; inhibition, % (tested at 21.74 µM); hit rate 0.42% among 220,000; AID 1085; in the data active = inhibition above about 50%
Target sequence (Q1HVG2 whole entry, looked up): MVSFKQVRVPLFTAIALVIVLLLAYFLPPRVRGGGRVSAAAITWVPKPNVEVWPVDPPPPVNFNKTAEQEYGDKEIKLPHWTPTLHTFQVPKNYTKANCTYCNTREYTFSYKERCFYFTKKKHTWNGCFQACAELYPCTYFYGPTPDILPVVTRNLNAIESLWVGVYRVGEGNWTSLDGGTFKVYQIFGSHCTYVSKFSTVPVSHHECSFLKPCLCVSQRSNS
NR3A LBD binder = NR3A (human) ligand-binding domain modulation. NR3A LBD differential scanning fluorimetry, Tm shift; 0% = protein alone, 100% = glycine-bound protein. Tm shift relative to glycine control, % at 25 µM. hit rate 2.5% among 340,000;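 active = melting temperature shift of at least 10% of the positive control shift, at one fixed dose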
CHOP inhibitor = inhibitors of CHOP induction in ER stress response; CHO-K1 CHOP-promoter luciferase, tunicamycin-induced, 15-18 h; hit rate 3.8% among 220,000; inhibition, % at 10 µM;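 active = compounds that reduced the stress-induced luciferase reporter signal by more than about 70% of percent inhibition, limit read from the data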
A number is an active result; - = inactive; . = no result shown. Compounds with a hit are over-represented: about 6.4% of the library has one in this group of screens.

SMILES	MPTP block	WT yeast gro inh	Tb MetRS inh	EBV gp42 inh	NR3A LBD binder	CHOP inhibitor
CC1(C(=O)NS(=O)(=O)C2CC2)CCCN(C(=O)c2ccccc2)C1 (stereo not drawn)	-	.	-	.	.	.
COc1ccc(C(=O)N2CCN(Cc3ccccc3C(F)(F)F)CC2)cc1	-	.	-	.	-	.
O=S(=O)(c1ccccc1)N1CCN(S(=O)(=O)c2ccccc2)C1	-	-	-	-	-	-
COc1cc2sc3ccc(C#CC4(O)CCCCC4)cc3c(=O)c2cc1OC	-	.	-	.	-	.
CN1C(=O)C(c2cn(C)c3ccccc23)(c2cn(C)c3ccccc23)c2cc(Br)ccc21	-	.	-	.	.	.
CN(C)CCCN(C(=O)CCc1ccccc1)c1nc2ccc(Br)cc2s1	-	-	-	-	-	-
COc1ccc(-c2nnc(-c3cc4c(ccc5ccccc54)oc3=O)o2)cc1	-	-	-	50.7	-	-
CCc1ccccc1Nc1nc(N)nc(COC(=O)CCC(=O)c2ccc(F)cc2)n1	-	.	-	.	-	.
COc1ccc(CNC(=O)COC(=O)C2CCC(C(C)(C)C)CC2)cc1 (stereo not drawn)	-	-	-	-	-	89.8
CN(Cc1cccs1)C(=O)C1CCN(S(=O)(=O)c2ccccc2)CC1	-	.	-	.	-	.
CCOc1ccc(NC(=O)c2cc3ccccc3cc2OC)cc1	-	.	-	.	32	.
CN(C)c1ccc(C(=S)NC2CCCCC2)cc1	-	-	-	-	-	-
COc1ccc(C(CNC(=O)c2ccc(C)c(S(=O)(=O)Nc3ccccc3OC)c2)N2CCCC2)cc1 (stereo not drawn)	-	.	-	.	-	.
C=C(C)CNC(=S)N/N=C/C1=CCC2CC1C2(C)C (stereo not drawn)	-	-	-	-	-	84
O=C1C=C(NC2=CC3OC(c4ccccc4)OCC3OC2=O)CCC1 (stereo not drawn)	-	-	-	-	-	95
CN(C)C(=O)CSc1nnc(-c2ccc(F)cc2)c2ccccc12	-	.	-	-	-	-
O=C(NNC(=O)C1CCN(Cc2ccc(Cl)c(Cl)c2)CC1)c1cccs1	-	-	-	-	-	-
O=C(/C=C/c1ccco1)Nc1ccc(-c2nc3ccccc3[nH]2)cc1	-	-	-	-	30	96
Cc1ccc(C)c(C(=O)N(C)CC(=O)Nc2ccccc2C(F)(F)F)c1	-	-	-	-	-	-
COc1cc(SC)ccc1C(=O)NCCOc1c(C)cc(C)cc1C	-	-	-	-	-	91
C/C(=N\NC(=O)COc1ccc(C(C)(C)C)cc1)c1ccc(-n2ccnc2)cc1	-	71	-	-	-	95
CCOc1ccc(-c2nc(CSCC(=O)NCCCN3CCCC3=O)c(C)o2)cc1	-	.	-	.	-	.
O=C(CCc1nc2sc3c(c2c(=O)[nH]1)CCCC3)NCCc1ccccc1	-	.	-	.	-	.
CCO[C@@H]1OC(C(=O)N2CCN(Cc3ccc4c(c3)OCO4)CC2)=C[C@H](c2coc3ccccc3c2=O)[C@H]1CCCO	-	-	-	-	-	-
Cc1ccc(OC(=O)COc2ccccc2)c(-n2nc3ccccc3n2)c1	-	-	-	-	-	-
SMILES	MPTP block	WT yeast gro inh	Tb MetRS inh	EBV gp42 inh	NR3A LBD binder	CHOP inhibitor
Cc1ccc(C2C(C(=O)c3cccs3)=C(O)C(=O)N2c2nnc(C)s2)cc1 (stereo not drawn)	-	-	-	123.0	-	-
Cc1cccc(C(=O)CC(=O)c2cc(Cl)ccc2O)c1	-	61	-	-	-	108
CCN(CC)CCNC(=O)Cn1nc(-c2ccc(C)cc2)ccc1=O	-	-	-	-	-	86.3
CCc1cccc2c(SCC(=O)NCC3CCCO3)nc(-c3ccc(F)cc3)nc12 (stereo not drawn)	-	-	-	-	-	78.8
N#C/C(=N\Nc1ccc(Cl)c(Cl)c1)C(=O)C1CC1	-	.	-	-	12	-
COP(=O)(OC)OC(C(=O)c1ccccc1)c1ccccc1 (stereo not drawn)	-	.	-	.	.	.
O=C(Nc1nc(-c2ccc3c(c2)OCO3)cs1)C1CC1	-	-	-	-	-	-
O=C1NCCc2c1[nH]c1ccccc21	-	-	-	-	-	-
NC(=O)c1nc(C2CCCCC2)nc2c1[nH]c(=O)n2-c1ccc(F)cc1	-	-	-	-	-	89
S=C(Nc1ccccc1)Nc1ccc2cn[nH]c2c1	-	.	-	-	-	-
COc1cc(C(=O)N/N=C/c2ccc3c(c2)c2ccccc2n3C)ccc1O	-	.	-	.	38	.
O=C1SC(SCc2ccccc2Cl)=N/C1=C\c1ccc(C(=O)O)cc1	-	-	-	-	-	82
CCOc1ccc(S(=O)(=O)Nc2nc3ccccc3nc2Nc2ccc(N3CCOCC3)cc2)cc1	-	-	-	-	15	-
Cc1ccc(NC(=O)C(C)Sc2nc(=O)cc(N)n2-c2ccccc2)cc1 (stereo not drawn)	-	-	-	-	-	73.3
O=C(OCC(=O)N1CCN(c2ccccc2)CC1)c1ccc2ccccc2n1	-	-	-	-	14	-
CCN1CCN(C(c2cc(OC)c(OC)c(OC)c2)c2nnnn2C(C)C)CC1 (stereo not drawn)	-	-	-	-	-	-
Cc1ccc(C(=O)CCC(=O)Nc2ccc(Cl)c(S(=O)(=O)Nc3cccc(Cl)c3)c2)cc1	-	-	-	-	24	-
CCCCn1c(-c2csc(CC)c2)n[nH]c1=S	-	67.2	-	-	-	-
CCn1c(-c2nn(-c3ccc(C)cc3)ccc2=O)n[nH]c1=S	-	-	-	-	-	-
CC(C)c1cc(C(N)=O)c(NC(=O)c2cccc(COc3ccc(Cl)cc3)c2)s1	-	65	-	-	16	-
CC(C)c1cc(Cn2c3ccccc3c(=O)n2C(C)Cn2cc(CCc3ccccc3)nn2)on1 (stereo not drawn)	-	.	-	.	.	.
COc1cc(SC)ccc1C(=O)NCCOc1ccc(Cl)cc1	-	62	-	-	-	-
Cc1cc(NC(=O)c2cccs2)n(-c2nc3ccccc3[nH]2)n1	-	-	-	-	-	-
Nc1nonc1-n1nnc(C(=O)N/N=C/c2ccccc2Cl)c1CSc1ccccc1	-	.	-	-	30	-
O=C(Cc1ccc([N+](=O)[O-])cc1)N1CCCCCC1	-	-	-	-	-	-
Cc1cc([N+](=O)[O-])ccc1NC(=O)c1cccc(NC(=O)C(C)C)c1	-	-	-	-	-	-
CN(C)S(=O)(=O)c1cccc(C(=O)N2CCN(C(=O)C3CCCO3)CC2)c1 (stereo not drawn)	-	.	-	.	-	.
O=C(NN/C(=N/S(=O)(=O)c1ccc(Cl)cc1)c1ccccc1)c1ccc(O)cc1	-	-	-	-	37	-
